Measured values taken from ChEMBL document CHEMBL1275580, “Antifungal susceptibilities among different serotypes of Cryptococcus gattii and Cryptococcus neoformans” (2009).
Values after ≈ are worked out from the molar mass of the structure shown.

Tests used:
Cryptococcus neoformans [1] = experiment: Antifungal activity against Cryptococcus neoformans after 72 hrs by broth microdilution method; type: functional
Method in brief: (§1)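 Isolates subcultured at least twice on Sabouraud dextrose agar; serotype assigned by multiplex PCR, species confirmed on canavanine-glycine-bromothymol blue medium. CLSI M27-A2 broth microdilution in RPMI 1640 buffered to pH 7.0 with MOPS, inoculum 0.5 × 10^3 to 2.5 × 10^3 cells/ml, 35°C. Final drug ranges were 0.015–8 or 0.25–64 μg/ml depending on agent. MIC read at 72 h as 50% turbidity reduction versus growth control, or as 100% inhibition for the polyene. C. krusei ATCC 6258 and C. parapsilosis ATCC 22019 served as QC strains.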

[2] = tested on: Cryptococcus gattii species complex; experiment: Antifungal activity against Cryptococcus gattii after 72 hrs by broth microdilution method; type: functional, Cryptococcus bacillisporus
Method in brief: (§2)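 Isolates subcultured at least twice on Sabouraud dextrose agar; serotype by multiplex PCR, species confirmed on canavanine-glycine-bromothymol blue medium. CLSI M27-A2 broth microdilution in RPMI 1640 with MOPS, pH 7.0. Inoculum 0.5–2.5 × 10^3 cells/ml, 35°C. Final drug range 0.015–8 or 0.25–64 μg/ml. MIC at 72 h read as 50% turbidity reduction versus growth control, or 100% inhibition for the polyene.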

[3] = tested on: Cryptococcus gattii species complex; experiment: Antifungal activity against Cryptococcus gattii serotype C after 72 hrs by broth microdilution method; type: functional, Cryptococcus bacillisporus; method in brief: as §2
[4] = tested on: Cryptococcus gattii species complex; experiment: Antifungal activity against Cryptococcus gattii serotype B after 72 hrs by broth microdilution method; type: functional, Cryptococcus bacillisporus; method in brief: as §2
Cryptococcus neoformans [5] = experiment: Antifungal activity against Cryptococcus neoformans serotype AD after 72 hrs by broth microdilution method; type: functional; method in brief: as §1
Cryptococcus neoformans [6] = experiment: Antifungal activity against Cryptococcus neoformans serotype A after 72 hrs by broth microdilution method; type: functional; method in brief: as §1
Cryptococcus neoformans [7] = experiment: Antifungal activity against Cryptococcus neoformans serotype D after 72 hrs by broth microdilution method; type: functional; method in brief: as §1

Structure (SMILES)	MIC50 (Cryptococcus neoformans [1]) [µg/mL]	MIC90 (Cryptococcus neoformans [1]) [µg/mL]	MIC50 [2] [µg/mL]	MIC90 [2] [µg/mL]	MIC50 [3] [µg/mL]	MIC90 [3] [µg/mL]	MIC50 [4] [µg/mL]	MIC90 [4] [µg/mL]	MIC50 (Cryptococcus neoformans [5]) [µg/mL]	MIC90 (Cryptococcus neoformans [5]) [µg/mL]	MIC50 (Cryptococcus neoformans [6]) [µg/mL]	MIC90 (Cryptococcus neoformans [6]) [µg/mL]	MIC50 (Cryptococcus neoformans [7]) [µg/mL]	MIC90 (Cryptococcus neoformans [7]) [µg/mL]	MIC (Cryptococcus neoformans [1]) [µg/mL]	MIC [3] [µg/mL]	MIC (Cryptococcus neoformans [5]) [µg/mL]	MIC (Cryptococcus neoformans [7]) [µg/mL]
OC(Cn1cncn1)(Cn1cncn1)c1ccc(F)cc1F [FLUCONAZOLE]	2 (≈ 6.53 µM)	4 (≈ 13.1 µM)	2 (≈ 6.53 µM)	8 (≈ 26.1 µM)	2 (≈ 6.53 µM)	4 (≈ 13.1 µM)	2 (≈ 6.53 µM)	8 (≈ 26.1 µM)	2 (≈ 6.53 µM)	4 (≈ 13.1 µM)	2 (≈ 6.53 µM)	4 (≈ 13.1 µM)	–	–	–	–	–	–
C[C@@H](c1ncncc1F)[C@](O)(Cn1cncn1)c1ccc(F)cc1F [VORICONAZOLE]	0.06 (≈ 0.172 µM)	0.25 (≈ 0.716 µM)	0.125 (≈ 0.358 µM)	0.25 (≈ 0.716 µM)	0.125 (≈ 0.358 µM)	0.25 (≈ 0.716 µM)	0.125 (≈ 0.358 µM)	0.25 (≈ 0.716 µM)	0.06 (≈ 0.172 µM)	0.125 (≈ 0.358 µM)	0.06 (≈ 0.172 µM)	0.25 (≈ 0.716 µM)	0.03 (≈ 0.0859 µM)	0.25 (≈ 0.716 µM)	–	–	–	–
Nc1nc(=O)[nH]cc1F [FLUCYTOSINE]	4 (≈ 31 µM)	8 (≈ 62 µM)	2 (≈ 15.5 µM)	8 (≈ 62 µM)	2 (≈ 15.5 µM)	8 (≈ 62 µM)	2 (≈ 15.5 µM)	4 (≈ 31 µM)	4 (≈ 31 µM)	8 (≈ 62 µM)	4 (≈ 31 µM)	4 (≈ 31 µM)	4 (≈ 31 µM)	8 (≈ 62 µM)	–	–	–	–
C[C@@H](c1nc(-c2ccc(C#N)cc2)cs1)[C@](O)(Cn1cncn1)c1cc(F)ccc1F [ISAVUCONAZOLE]	< 0.015	0.06 (≈ 0.137 µM)	0.03 (≈ 0.0686 µM)	0.06 (≈ 0.137 µM)	< 0.015	0.03 (≈ 0.0686 µM)	0.03 (≈ 0.0686 µM)	0.06 (≈ 0.137 µM)	< 0.015	0.03 (≈ 0.0686 µM)	0.03 (≈ 0.0686 µM)	0.125 (≈ 0.286 µM)	< 0.015	0.03 (≈ 0.0686 µM)	< 0.015	< 0.015	< 0.015	< 0.015
CC[C@@H]([C@H](C)O)n1ncn(-c2ccc(N3CCN(c4ccc(OC[C@@H]5CO[C@@](Cn6cncn6)(c6ccc(F)cc6F)C5)cc4)CC3)cc2)c1=O [POSACONAZOLE]	0.03 (≈ 0.0428 µM)	0.06 (≈ 0.0856 µM)	0.03 (≈ 0.0428 µM)	0.125 (≈ 0.178 µM)	0.03 (≈ 0.0428 µM)	0.06 (≈ 0.0856 µM)	0.03 (≈ 0.0428 µM)	0.125 (≈ 0.178 µM)	0.03 (≈ 0.0428 µM)	0.06 (≈ 0.0856 µM)	0.06 (≈ 0.0856 µM)	0.25 (≈ 0.357 µM)	< 0.015	0.06 (≈ 0.0856 µM)	–	–	–	< 0.015
C[C@@H]1[C@H](O)[C@@H](C)/C=C/C=C/C=C/C=C/C=C/C=C/C=C/[C@H](O[C@@H]2O[C@H](C)[C@@H](O)[C@H](N)[C@@H]2O)C[C@@H]2O[C@](O)(C[C@@H](O)C[C@@H](O)[C@H](O)CC[C@@H](O)C[C@@H](O)CC(=O)O[C@H]1C)C[C@H](O)[C@H]2C(=O)O [AMPHOTERICIN B]	0.25 (≈ 0.271 µM)	0.5 (≈ 0.541 µM)	0.25 (≈ 0.271 µM)	0.25 (≈ 0.271 µM)	0.25 (≈ 0.271 µM)	0.5 (≈ 0.541 µM)	0.25 (≈ 0.271 µM)	0.25 (≈ 0.271 µM)	0.25 (≈ 0.271 µM)	0.25 (≈ 0.271 µM)	0.25 (≈ 0.271 µM)	0.5 (≈ 0.541 µM)	–	–	–	–	–	–
